Tests used:
[1] = system: primary cortical neuronal cells; test: Aβ induced toxicity, MTS assay with primary neuronal cultures; assay type: cell-based, mice; conditions: for protection from Aβ toxicity at 10 µM peptide: 10 µM Aβ(1–42), MTS, Aβ alone ~35% cell viability
Method in brief: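 Cortical neurons from E15.5 mouse embryos, matured in neurobasal medium. Aβ(1–42) at 1 mg/mL in PBS, diluted to 10 µM with or without test peptide or mutant TTR at varying doses. Added at 6 DIV alongside vehicle and controls. At 8 DIV, MTS reagent for 2–3 h, absorbance 490 nm. Significance versus vehicle and versus Aβ set at p < 0.05.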

Aβ(1–40) [2] = biological target: T1, Aβ(1–40) (Homo sapiens, UniProt P05067); test: Aβ aggregate growth kinetics by dynamic light scattering; assay type: biochemical; conditions: method not specified
T1 sequence (P05067 672-711 limits assumed): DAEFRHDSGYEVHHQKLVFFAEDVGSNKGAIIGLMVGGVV
Method in brief: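 Aβ(1–40) relyophilized from 50% ACN and stored as a urea/glycine stock; thawed, sonicated 2 min and diluted into PBSA. 140 µM Aβ alone or with 14 µM peptide, 0.45 µm filtered into a cuvette held at 37 °C. 488 nm laser; intensity at 90° recorded over 10 h and normalized to total mass concentration; z-averaged hydrodynamic diameter from the autocorrelation function by cumulants.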

Aβ(1–40) [3] = biological target: T1, Aβ(1–40); test: Thioflavin T; assay type: biochemical; conditions: 28 µM Aβ, 2.8 µM peptide or protein, 37 °C, 1, 5, 24, 48 h
Method in brief: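 Aβ(1–40) urea/glycine stock diluted into PBSA; 28 µM alone or with 2.8 µM peptide or mutant TTR, incubated at 37 °C. At 1, 5, 24 and 48 h, aliquots diluted 14-fold into 10 µM ThT in PBSA. Excitation 440 nm, emission 460–500 nm; intensity at 480 nm used. Three serial spectra averaged, ThT-in-PBSA background subtracted; some samples from two independent experiments.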

[4] = Peptide self-association by light scattering; assay type: physicochemical; conditions: peptide alone 80 µM, 37 °C, after 1 h of incubation; data not shown
[5] = Peptide self-assembly by photoinduced cross-linking; assay type: physicochemical; conditions: peptide 36 µM, not cross-linked, boiled, denaturing gel, silver staining
Method in brief: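 Peptides at 36 µM in PBSA, 1 h at 37 °C, then photo-cross-linked (PICUP) and heated 95 °C for 5 min. Non-cross-linked samples boiled for comparison. Separated on 10–20% Tris-Tricine gel; silver stained.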

Row | Substance | protection from Aβ toxicity at 10 µM peptide [1] | effect on Aβ aggregation (summary statement) (Aβ(1–40) [2]) | inhibition of Aβ toxicity (summary statement) ([1]; summary, concentration not given) | effect on ThT fluorescence increase up to 48 h (Aβ(1–40) [3]) | light scattered above background (self-association) [4] | bands in the absence of cross-linker [5]
1 | SKV^DPPTIAALLSPYSYSQ (head to tail) [CG2] | no protective effect | – | – | – | – | –
2 | SKV^DPPTIAALLSPYSYSQ [LG2] | – | nor did they affect Aβ aggregation | nor did they affect Aβ aggregation or inhibit Aβ toxicity | – | – | –
3 | SKVVT^DPPRYTIAALLSPYSYSQ [LG3] | no protective effect | – | – | at most a minor inhibitory effect | did not scatter light above background | ~ 5 kDa
